eIF4H inh – human eIF4H binding inhibitors, primary screen, translation initiation inhibitor project, biochemical, uHTS, fluorescence polarization | Eukaryotic translation initiation factor 4H (Homo sapiens), Q15056 | eIF4H fluorescence polarization binding assay | inhibition, % at 35 µM | 290,000 tested, 0.94% active;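 also: calls also rest on retests at 20 µM and on dose response follow-up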
EBNA-1 inhibitor – EBNA-1 DNA-binding inhibitors, primary screen, biochemical, fluorescence polarization; inhibition, % at 14.8 µM; 300,000 tested, 0.34% active; AID 1950, 2009; in the data active = inhibition above about 28%
ZTA counter – counter-screen for EBNA-1 inhibitors: inhibitors of Epstein-Barr virus ZTA; inhibition, % at 11 µM; ZTA-DNA binding, fluorescence polarization; 320,000 tested, 0.15% active; in the data active = inhibition above about 33%
Target sequence (P03206 whole entry, looked up): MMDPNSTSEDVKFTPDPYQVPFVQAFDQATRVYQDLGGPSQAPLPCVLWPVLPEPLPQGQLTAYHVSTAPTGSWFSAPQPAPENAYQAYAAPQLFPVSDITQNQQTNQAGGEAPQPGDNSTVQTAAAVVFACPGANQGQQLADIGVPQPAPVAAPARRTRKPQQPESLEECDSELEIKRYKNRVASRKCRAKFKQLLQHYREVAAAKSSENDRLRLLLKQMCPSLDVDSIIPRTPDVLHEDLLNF
MLLE-PAM2 inh – inhibitors of PABP1 MLLE–PAM2 peptide binding, primary screen, biochemical, fluorescence polarization, FITC-PAM2, GST-MLLE. Polyadenylate-binding protein 1 (Homo sapiens), P11940. inhibition, % at 20 µM. 360,000 tested, 0.36% active. AID 588489, 2011; in the data active = inhibition above about 35%, passing the limit was not always enough;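 also: plate controls were DMSO wells with GST-MLLE for no effect and wells lacking GST-MLLE protein for full effect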
PABP polyA inh – PABP poly(A) RNA binding inhibitors, primary screen, biochemical, fluorescence polarization, uHTS; 290,000 tested, 1% active; Polyadenylate-binding protein 1 (Homo sapiens), P11940; AID 2014, 2009; inhibition, % at 35 µM;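 also: calls also rest on retests at 20 µM and on dose response follow-up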
NS3 helicase inh – inhibitors of HCV NS3 helicase, primary screen, biochemical, Cy5 molecular beacon fluorescence. Hepatitis C virus NS3 helicase. NS3 helicase DNA unwinding. inhibition, % at 10.9 µM. 290,000 tested, 0.56% active. AID 1800, 2009;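 active = inhibition above the mean of all tested compounds plus 3 SD, set per campaign, cut at about 35% in these data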;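 also: 0% = DMSO wells and 100% = thioflavine S control wells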
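System: NS3 helicase fragment of HCV / Schedule: 1 h at 25 °C / Control set: DMSO alone as 0% and 110 µM thioflavine S as 100% / Reagent: Cy5/quencher beacon DNA duplex and ATP to start / Technique: Cy5 fluorescence / Replication: singlicate / Evaluation: % inhibition of end-to-start signal ratio versus controls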
Zta DNA confirm – EBV Zta binding to ZRE DNA, inhibitors, confirmation, biochemical, fluorescence polarization, triplicate | shares compounds with ZTA counter | inhibition, % at 11.1 µM | 320 tested, 30% active | AID 2361, 2010;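 active = mean inhibition across triplicate runs above the hit threshold derived for the original primary screen, cut at about 33% in these data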;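 also: 0% = Zta with DMSO and 100% = wells lacking Zta protein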
EBNA1 counter – EBNA-1 DNA-binding inhibition, counter-screen for ZTA inhibitor project, biochemical, fluorescence polarization. shares compounds with ZTA counter. inhibition, % at 14.8 µM. 320 tested, under 10 active
Numbers without * were called inactive; i = inactive; ? = inconclusive; . = no result shown; ! = not active in a repeat. An excerpt weighted towards active compounds, which were near 2.1% of everything screened. Unless noted, no rule for the calls is given here.

SMILES | eIF4H inh | EBNA-1 inhibitor | ZTA counter | MLLE-PAM2 inh | PABP polyA inh | NS3 helicase inh | Zta DNA confirm | EBNA1 counter
O=C1/C(=C/c2ccc(O)cc2)SC(=S)N1Cc1cccnc1 | -5 | -11 | 77* | -136 | 0 | 1 | 7 | -2
CC(=O)NC(CCS(C)(=O)=O)C(=O)Nc1ccc(Cl)c(Cl)c1 (configuration not stated) | -3 | 20 | 36* | 8 | 14 | 2 | 0 | -5
Cc1ccc(S(=O)(=O)CCN2CCC(O)(c3ccccc3)CC2)cc1 | -11 | -1 | -2 | 3 | -2 | -15 | . | .
Cc1cccc(NC(=O)CCNS(=O)(=O)c2ccc3[nH]c(=O)oc3c2)c1 | 4 | -5 | 198* | -6 | 0 | 4 | -16 | -5
CCC(=O)NC(=S)Nc1ccc(S(=O)(=O)N2CCN(C)CC2)cc1 | -4 | -17 | -5 | 0 | -9 | 2 | . | .
CCOC(=O)C(C)Sc1ncc(-c2ccccc2)cn1 (configuration not stated) | -7 | -2 | 79* | -3 | -7 | 3 | -2 | -9
O=C(Nc1ccc2oc(-c3ccncc3)nc2c1)c1ccc2c(c1)OCO2 | -28 | 2 | 50* | -155 | -59 | 9 | 76* | 10
COc1cc(/C=C(/C#N)C(=O)Nc2ccccc2)ccc1OCc1ccc(C(=O)O)cc1 | 0 | -2 | -13 | -9 | 4 | 19 | . | .
O=C(COc1ccc(/C=N/NC(=O)c2ccccc2Br)cc1)Nc1ccccc1 | 0 | -3 | -1 | 6 | -10 | -4 | . | .
O=c1c2ccccc2[nH]c(=S)n1Cc1ccc2c(c1)OCO2 | 2 | 12 | 16 | -71 | 5 | 4 | . | .
CCC1(C)Cc2c(sc3[nH]c(=S)[nH]c(=S)c23)CO1 (configuration not stated) | -2 | -16 | -4 | 27 | 1 | 3 | . | .
N#CC1=C(N)Oc2n[nH]c(-c3cccnc3)c2C1c1cc(F)ccc1F (configuration not stated) | -5 | 4 | -15 | 11 | 0 | -24 | . | .
C=CCOc1ccc(/C=C2\SC(=S)N(N3CCOCC3)C2=O)cc1 | 5 | 1 | 41* | -13 | -10 | -6 | 3 | -2
CCN1CC2=C(OC(N)=C(C#N)C2c2cccs2)/C(=C/c2cccs2)C1 (configuration not stated) | ? | 14 | -15 | -31 | ? | 10 | . | .
O=C(CSc1nc2ccccc2s1)CSc1nc2ccccc2s1 | 18 | 1 | 13 | 0 | 26 | 25 | . | .
CCCCCCCCCCC[N+](C)(C)CC/C=C1/c2ccccc2Sc2ccc(Cl)cc21 | 24 | 3 | 40* | 11 | 19 | -34 | 0 | -6
COc1ccc(Cl)cc1C(=O)Nc1cccc(-c2ccc3nncn3n2)c1 | -34 | 4 | 92* | -186 | -11 | -67 | 118* | 10
COc1ccccc1CN1CC(C(=O)N(C)CCCn2nc(C)cc2C)CCC1=O (configuration not stated) | -10 | 6 | 6 | -22 | 1 | -1 | . | .
CC(C)NC(=O)Nc1nnc([C@@H]2C[C@H](O)[C@@H](CO)O2)s1 | . | . | . | -9 | . | . | . | .
CC(C)(C)NC(=O)C12CCC(C)(c3nc4ccccc4nc31)C2(C)C (configuration not stated) | -11 | 8 | 10 | 12 | 0 | -3 | . | .
COC(=O)CSc1nnc([C@H](Cc2ccccc2)NC(=O)OC(C)(C)C)o1 | -1 | 5 | 90* | -5 | 1 | -2 | 0 | -4
C[C@H]1CN([C@@H](C)CO)S(=O)(=O)c2ccc(C#CC(C)(C)O)cc2O[C@H]1CN(C)Cc1ccccc1 | . | . | . | 14 | . | . | . | .
O=C1C=CC(=O)N1c1ccc2ccccc2c1 | . | . | . | 35 | . | . | . | .
C#CCOCCOCCOCCNc1nc(N2CCN(C(=O)CCCCCCCCCCNC(=O)[C@H](CCCCN)n3cc(CCCC(=O)O)nn3)CC2)nc(N2CCN(C(=O)CCCCCCCCCCNC(=O)[C@H](CCCCN)n3cc(CCCC(=O)O)nn3)CC2)n1 | . | 5 | -3 | 3 | . | . | . | .
CCN1CCN(Cc2ccc(NC(=O)c3ccc(C)c(NC(=O)C(=O)c4c[nH]c5ccccc45)c3)cc2C(F)(F)F)CC1 | -36 | 12 | 40*! | 3 | -15 | -103 | 32 | -7
SMILES | eIF4H inh | EBNA-1 inhibitor | ZTA counter | MLLE-PAM2 inh | PABP polyA inh | NS3 helicase inh | Zta DNA confirm | EBNA1 counter
O=C(CC(C(=O)O)c1ccc(Cl)cc1Cl)c1ccc(Cl)cc1 (configuration not stated) | 6 | 7 | 33* | 3 | 0 | -2 | -1 | -3
Oc1ccc(N=Cc2ccc(-c3cccs3)s2)cc1 | 51* | -1 | 46* | -3 | 14 | 22 | 47* | 1
CC1C/C(=C/c2ccncc2)C(=O)/C(=C/c2ccncc2)C1 (configuration not stated) | 1 | -5 | 43* | 6 | 4 | -2 | 48* | 3
CN1CCC(OC(c2ccccc2)c2ccccc2)CC1 | 8 | 7 | 60* | -5 | 5 | -13 | 13 | 7
CC(C)Oc1ccc(CCNC(=O)CC2C(=O)NCCN2C)cc1 (configuration not stated) | 0 | -15 | 52* | 3 | 8 | -26 | 10 | 5
CC(=O)Nc1ccc2[nH]c(C)cc(=O)c2c1 | 1 | 11 | 87* | -10 | -2 | 0 | 2 | -5
OC(Cn1cnnc1)c1ccccc1 (configuration not stated) | 14 | -4 | 53* | -12 | 8 | 4 | 1 | -2
O=C(COC(=O)CCc1ccc(S(=O)(=O)N2CCCCC2)cc1)Nc1cccc2ccccc12 | -4 | -3 | 5 | -18 | -1 | 3 | . | .
CCOc1ccc(NC(=O)CSc2nccn(-c3ccc4c(c3)OCCO4)c2=O)cc1 | . | 4 | 47* | 35 | . | . | 4 | 2
CCCN(CC1CC1)C(=S)NC(=O)c1ccc(S(=O)(=O)N2CCOCC2)cc1 | 16 | 0 | 5 | 34 | 0 | -2 | . | .
N=C1/C(=C\c2coc3ccccc3c2=O)C(=O)N=C2SC(c3ccncc3)=NN12 | ? | -2 | 39* | i | ? | 7 | 63* | -6
O=c1[nH]c(/C=C/c2ccc(Cl)cc2Cl)c([N+](=O)[O-])c(=O)[nH]1 | -4 | 16 | 55* | -10 | -5 | 33 | 53* | 1
COC/C=C/C1=CC2=CC(=O)C(C)(OC(=O)c3cnc4ccccc4n3)C(=O)C2=CO1 (configuration not stated) | . | 2 | 40* | . | . | . | 21 | 1
CCNc1nc(NCC)n2c(SC(C(=O)Nc3cc(Cl)cc(Cl)c3)c3ccccc3)nnc2n1 (configuration not stated) | -9 | -10 | -4 | -49 | 7 | 3 | . | .
COC(=O)CCCC1=CC2=CC(=O)C(C)(OC(=O)c3cccs3)C(=O)C2=CN1Cc1ccccc1 (configuration not stated) | 41 | -3 | -7 | 7 | 25 | . | . | .
Cc1cc(=O)[nH]c(SCC(=O)Nc2cc(S(=O)(=O)N3CCCC3)ccc2Cl)n1 | -8 | 8 | -5 | 16 | -6 | 2 | . | .

Assay outcomes deposited in PubChem BioAssay by several laboratories.
